The sample as a whole holds a higher share of hits than the screen did.
H69AR inhibit: blocks growth of human H69AR lung tumor cells | AID 598 | viability, % at 10 µM | 85,000 compounds, 6% hits | H69AR lung tumor viability, ATP luminescence, 72 h; active compounds read low;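 active means viability at or below 40%; inactive means viability above 40%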;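 further: multidrug resistant small cell line overexpressing MRP-1 efflux transporter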
bCat KO growth: beta-catenin-lacking colon tumor cell growth suppression; viability, % at 10 µM; AID 818; HCT116 beta-catenin knockout viability, CellTiter-Glo, 60 h; active compounds read low; 140,000 compounds, 1.5% hits;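 active means viability at or under a set limit, the compound median less 4 SD, cut at about 6% in these data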
Lung fibro prol: blocks proliferation of human lung fibroblasts. LL 47 human lung fibroblast viability, ATP luminescence; active compounds read low. viability, % at 10 µM. 85,000 compounds, 1.1% hits;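 active means viability at or below 50% in the single dose screen; inactive means viability above 50%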;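 further: compound exposure lasted 72 h before the ATP readout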
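Test system: LL 47 human lung fibroblasts / Quantity: 1,150 cells in each well / Medium: IMEM growth medium with 15% fetal bovine serum / Incubation: 72 h compound exposure at 37 °C after overnight plating / Detection: CellTiter-Glo luminescence measuring cellular ATP / Read-out: % viability versus median cells-only luminescence / Benchmarks: cell-only wells, no compound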
PTEN del growth: suppresses growth of cells with PTEN deletion. HCT116 PTEN-null viability, CellTiter-Glo, 60 h; active compounds read low. viability, % at 10 µM. 140,000 compounds, 1.2% hits. AID 827;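 active means viability at or below a set limit, 4 SD under the median of all tested compounds, cut at about 3.7% in these data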;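 further: PTEN knockout HCT116 line with beta catenin targeted HCT116 as companion control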
HUVEC inhibit: inhibitors of human endothelial cell proliferation. HUVEC proliferation, CellTiter-Glo luminescence, 72 h; active compounds read low. viability, % at 10 µM (by protocol). 86,000 compounds, 1.1% hits. AID 648;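 active means viability at or below 30%; inactive means viability above 30%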
Hits are given with their value.

How did Cc1[nH]c2ccc(-c3nnc(SCC(=O)c4ccc(F)cc4)o3)cc2c1C do in these assays?
H69AR inhibit: 26; bCat KO growth: inactive; Lung fibro prol: inactive; PTEN del growth: inactive; HUVEC inhibit: inactive

Results for Cc1cccc(NC(=S)NN(Cc2ccccc2)c2ccccc2)c1C ?
bCat KO growth: inactive; PTEN del growth: inactive

What do the screens show for `CCOc1ccc(NC(=O)Cn2nnc(-c3ccccc3NC(=O)CC)n2)cc1`?
H69AR inhibit: inactive; bCat KO growth: inactive; Lung fibro prol: inactive; PTEN del growth: inactive; HUVEC inhibit: inactive

What do the screens show for `O=C(NC(NC(=S)Nc1ccccc1)C(Cl)(Cl)Cl)c1cccc(Cl)c1` (configuration not stated)?
bCat KO growth: 2.6; PTEN del growth: 2.0

How did COc1cc([N+](=O)[O-])ccc1NC(=O)CSc1nc2ccccc2n1-c1ccccc1 do in these assays?
bCat KO growth: inactive; PTEN del growth: inactive

How did Cn1cc(-c2nnnn2-c2cccc(C(F)(F)F)c2)c(C(F)(F)F)n1 do in these assays?
bCat KO growth: inactive; PTEN del growth: inactive

What do the screens show for `CC[n+]1c(/C=C(\C)Nc2ccccc2)sc2ccccc21`?
bCat KO growth: inactive; PTEN del growth: inactive

What do the screens show for `CCOc1ccc(-c2cc(C(=O)NCC3CCCO3)c3ccccc3n2)cc1` (configuration not stated)?
bCat KO growth: inactive; PTEN del growth: inactive

Results for O=C(CN(Cc1ccccc1)S(=O)(=O)c1ccc(S(=O)(=O)N2CCOCC2)cc1)Nc1ccccc1 ?
bCat KO growth: inactive; PTEN del growth: inactive

How did CN(C)CCN(C(=O)c1ccccc1Cl)c1nc2c(Cl)cccc2s1 do in these assays?
bCat KO growth: inactive; PTEN del growth: inactive

Results for COCC(=O)Nc1nc2ccccc2s1 ?
H69AR inhibit: inactive; bCat KO growth: inactive; Lung fibro prol: inactive; PTEN del growth: inactive; HUVEC inhibit: inactive

How did CCCC(C)NC(=O)COc1ccc(Sc2ccc(OCC(=O)NC(C)CCC)cc2)cc1 (configuration not stated) do in these assays?
bCat KO growth: inactive; PTEN del growth: inactive

Results for O=C(NC(NC(=S)Nc1ccc(Cl)cc1Cl)C(Cl)(Cl)Cl)c1cccc([N+](=O)[O-])c1 (configuration not stated) ?
bCat KO growth: 4.1; PTEN del growth: 3.3

What do the screens show for `c1ccc2c(c1)ncn2-c1ncnc2sc3c(c12)CCCC3`?
H69AR inhibit: inactive; bCat KO growth: inactive; Lung fibro prol: inactive; PTEN del growth: inactive; HUVEC inhibit: inactive

What do the screens show for `COc1cnn(-c2ccccc2)c(=O)c1N(C)C`?
H69AR inhibit: inactive; bCat KO growth: inactive; Lung fibro prol: inactive; PTEN del growth: inactive; HUVEC inhibit: inactive

Results for Cn1nc(C(=O)NC(C)(C)C)c2ccccc21 ?
bCat KO growth: inactive; PTEN del growth: inactive

What do the screens show for `CC(=O)OCC1CCCC2=C(C)C(=O)CCC21COC(C)=O` (configuration not stated)?
bCat KO growth: inactive; PTEN del growth: inactive

How did Cc1ccc(NC(=S)NC(NC(=O)c2ccco2)C(Cl)(Cl)Cl)cc1 (configuration not stated) do in these assays?
H69AR inhibit: 22; bCat KO growth: inactive; Lung fibro prol: inactive; PTEN del growth: inactive; HUVEC inhibit: inactive

What do the screens show for `O=C(NCCCN1CCOCC1)C(=O)N/N=C/c1c2ccccc2cc2ccccc12`?
bCat KO growth: 1.6; PTEN del growth: 2.2

What do the screens show for `O=C(CSc1nnc(Nc2ccccc2)s1)NN1C(=O)NC2(CCCCC2)C1=O`?
bCat KO growth: inactive; PTEN del growth: inactive

What do the screens show for `CCOC(=O)NC1(NC(C)C)Oc2ccccc2O1`?
H69AR inhibit: 36.1; bCat KO growth: inactive; Lung fibro prol: inactive; PTEN del growth: inactive; HUVEC inhibit: inactive

What do the screens show for `O=C(COC(=O)Cc1cn2ccsc2n1)Nc1nc2ccccc2s1`?
H69AR inhibit: 7.2; bCat KO growth: inactive; Lung fibro prol: inactive; PTEN del growth: inactive; HUVEC inhibit: inactive

What do the screens show for `CCC(C)NC(=O)c1ccc([N+](=O)[O-])c(Cl)c1` (configuration not stated)?
bCat KO growth: inactive; PTEN del growth: inactive

What do the screens show for `CCC(Sc1nc2n[nH]c(C)c2c(=N)n1-c1cccc(Cl)c1)C(=O)NCCOC` (configuration not stated)?
bCat KO growth: inactive; PTEN del growth: inactive

Results for FC(F)C(F)(F)C(F)(F)C(F)(F)c1cc(-c2ccccc2)n[nH]1 ?
H69AR inhibit: 30.2; bCat KO growth: inactive; Lung fibro prol: inactive; PTEN del growth: inactive; HUVEC inhibit: 13.9

What do the screens show for `N#CC(C#N)=C1C=CC=CN1/C(=C\c1ccco1)C(=O)c1ccccc1`?
bCat KO growth: 1.9; PTEN del growth: 1.8

How did COc1cc(-c2n[nH]c(=S)n2-c2cc(C(F)(F)F)ccc2Cl)cc(OC)c1OC do in these assays?
bCat KO growth: inactive; PTEN del growth: inactive

How did CC1C/C(=N/O)C(C)CN1 (configuration not stated) do in these assays?
H69AR inhibit: inactive; bCat KO growth: inactive; Lung fibro prol: inactive; PTEN del growth: inactive; HUVEC inhibit: inactive

How did CN(C)c1ccc(-c2nn3c(-c4ccccc4Cl)nnc3s2)cc1 do in these assays?
H69AR inhibit: 30; bCat KO growth: inactive; Lung fibro prol: inactive; PTEN del growth: inactive; HUVEC inhibit: inactive

How did Cc1ccc(C(=O)c2oc3ccccc3c2NC(=O)c2cc(-c3ccccc3O)n[nH]2)cc1 do in these assays?
bCat KO growth: inactive; PTEN del growth: inactive

How did CCN(CC)S(=O)(=O)c1ccc(N/N=C/c2ccc(O)cc2O)nc1 do in these assays?
bCat KO growth: inactive; PTEN del growth: inactive

How did CSc1ccc(C2C(C#N)=C(N)Oc3cc4c(cc32)OCO4)cc1 (configuration not stated) do in these assays?
H69AR inhibit: 18; bCat KO growth: inactive; Lung fibro prol: inactive; PTEN del growth: inactive; HUVEC inhibit: inactive

What do the screens show for `O=C(N/N=C/C(Cl)=C\c1ccccc1)c1cnccn1`?
H69AR inhibit: inactive; bCat KO growth: 4.0; Lung fibro prol: inactive; PTEN del growth: inactive; HUVEC inhibit: inactive

What do the screens show for `CCCCNC(=O)c1sc(=S)n2c1[nH]c(=O)c1ccccc12`?
H69AR inhibit: 26; bCat KO growth: inactive; Lung fibro prol: inactive; PTEN del growth: inactive; HUVEC inhibit: inactive

What do the screens show for `CCn1c(SCC(=O)Nc2ccc(NC(=O)c3ccco3)c(OC)c2)nc2ccccc2c1=O`?
H69AR inhibit: 10; bCat KO growth: inactive; Lung fibro prol: inactive; PTEN del growth: inactive; HUVEC inhibit: inactive

How did O=C(C(c1ccccc1)c1ccccc1)N1CCN(Cc2ccc(Br)cc2)CC1 do in these assays?
H69AR inhibit: 36; bCat KO growth: inactive; Lung fibro prol: inactive; PTEN del growth: inactive; HUVEC inhibit: inactive

Screening data from PubChem.
